Common to all, as to format: functional, organism-based
For one test, the system named is Fusarium culmorum. Briefly: Fungistatic activity against Fusarium culmorum AM 282 assessed as effect on diameter of fungal growth zone. Put shortly:
(§1)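 Agar dilution growth-zone assay. Lactones in DMSO were mixed into sterilized potato dextrose agar (0.01 mL DMSO per 1 mL agar) at final concentrations of 50–300 μg/mL. A fungal mycelium plug was placed on the agar and grown at 27 °C and 60–80% relative humidity. Growth-zone diameters were measured once DMSO-only control colonies reached 5.5–6.0 cm. Inhibition = (1 − Da/Db) × 100%. IC50 was taken from four concentrations, each run in triplicate. DDAC served as reference.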

The subject of a further test is Fusarium oxysporum. Briefly: Fungistatic activity against Fusarium oxysporum AM 13 assessed as effect on diameter of fungal growth zone. The gist of the method: as §1
The subject of another test is Penicillium citrinum. Briefly: Fungistatic activity against Penicillium citrinum AM 354 assessed as effect on diameter of fungal growth zone. Put shortly:
as §1

The test system of the next test is Aspergillus ochraceus. The experiment in a line: Fungistatic activity against Aspergillus ochraceus AM 456 assessed as effect on diameter of fungal growth zone. Put shortly:
as §1

Another test concerns Fusarium tricinctum. Briefly: Fungistatic activity against Fusarium tricinctum AM 16 assessed as effect on diameter of fungal growth zone. The gist of the method: as §1
Setting [1] is: Fusarium culmorum, AM 282, read-out: IC50.
[2] abbreviates: Fusarium oxysporum, AM 13, read-out: IC50.

The source of these data is ChEMBL document CHEMBL3045864, “Fungistatic activity of bicyclo[4.3.0]-γ-lactones” (J Agric Food Chem, 2011).

In brackets after ≈: the same amount, converted by molar mass.

As for `CC1(C)OC(=O)[C@H]2CC=CC[C@H]21` (racemic), the IC50 in the test on Fusarium culmorum (setting [1]) was 183 µg/mL (≈ 1100 µM); with Fusarium oxysporum (setting [2]) it was 188 µg/mL (≈ 1130 µM); with Penicillium citrinum, 274 µg/mL (≈ 1650 µM); in the test with Aspergillus ochraceus it was 159 µg/mL (≈ 958 µM); with Fusarium tricinctum, 205 µg/mL (≈ 1230 µM).

As for `CCCCCCCCCC[N+](C)(C)CCCCCCCCCC.[Cl-]` [DIDECYLDIMETHYLAMMONIUM CHLORIDE], the IC50 is 24.5 µg/mL in the test on Fusarium culmorum (setting [1]); 24.2 µg/mL in the test on Fusarium oxysporum (setting [2]); 41.6 µg/mL in the test on Penicillium citrinum; 51.3 µg/mL in the test with Aspergillus ochraceus; 27.9 µg/mL with Fusarium tricinctum.

For the compound `O=C1OC[C@H]2CC=CC[C@@H]12` (racemic), the IC50 was 184 µg/mL (≈ 1330 µM) with Fusarium culmorum (setting [1]); 282 µg/mL (≈ 2040 µM) in the test on Fusarium oxysporum (setting [2]); greater than 350 µg/mL with Penicillium citrinum; 171 µg/mL (≈ 1240 µM) with Aspergillus ochraceus; 221 µg/mL (≈ 1600 µM) in the test on Fusarium tricinctum.

As for `CC1(C)OC(=O)[C@H]2C[C@H]3O[C@H]3C[C@H]21` (racemic), the IC50 was 142 µg/mL (≈ 777 µM) in the test on Fusarium culmorum (setting [1]); 95.3 µg/mL (≈ 523 µM) in the test on Fusarium oxysporum (setting [2]); greater than 350 µg/mL in the test with Penicillium citrinum; 142 µg/mL (≈ 780 µM) in the test with Aspergillus ochraceus; 180 µg/mL (≈ 991 µM) in the test with Fusarium tricinctum.

On to `CC1(C)OC(=O)[C@@H]2CCCC[C@@H]21` (racemic), for which the IC50 in the test with Fusarium culmorum was 134.5 µg/mL (≈ 799 µM); with Fusarium oxysporum, 179.1 µg/mL (≈ 1060 µM); in the test on Penicillium citrinum it was 292 µg/mL (≈ 1730 µM); in the test on Aspergillus ochraceus, 160 µg/mL (≈ 949 µM); in the test on Fusarium tricinctum, 213 µg/mL (≈ 1260 µM).

As to `O=C1OC[C@@H]2CCCC[C@H]12`, the IC50 was 169 µg/mL (≈ 1210 µM) with Fusarium culmorum (setting [1]) and 261 µg/mL (≈ 1860 µM) with Fusarium oxysporum (setting [2]).

As for `O=C1OC[C@H]2C[C@H]3O[C@H]3C[C@@H]12` (racemic), the IC50 in the test with Fusarium culmorum (setting [1]) was determined as 90.4 µg/mL (≈ 586 µM); in the test on Fusarium oxysporum (setting [2]) it was 72.2 µg/mL (≈ 468 µM); with Penicillium citrinum it was 312 µg/mL (≈ 2030 µM); in the test on Aspergillus ochraceus, 141 µg/mL (≈ 915 µM); in the test with Fusarium tricinctum, 156 µg/mL (≈ 1020 µM).

Take `O=C1OCC2CCC(O)CC12` (racemic): the IC50 in the test on Fusarium culmorum (setting [1]) was 121 µg/mL (≈ 773 µM); with Fusarium oxysporum (setting [2]) it was 127 µg/mL (≈ 811 µM); in the test with Penicillium citrinum, greater than 350 µg/mL; with Aspergillus ochraceus it was 212 µg/mL (≈ 1360 µM); with Fusarium tricinctum, 161 µg/mL (≈ 1030 µM).

Regarding `CC1(C)OC(=O)[C@H]2C[C@@H](Br)[C@H](Br)C[C@H]21` (racemic), the IC50 stood at 155 µg/mL (≈ 474 µM) with Fusarium culmorum (setting [1]); 80.2 µg/mL (≈ 246 µM) in the test on Fusarium oxysporum (setting [2]); 255 µg/mL (≈ 782 µM) in the test on Penicillium citrinum; 121 µg/mL (≈ 371 µM) in the test with Aspergillus ochraceus; 191 µg/mL (≈ 586 µM) in the test on Fusarium tricinctum.

For the compound `CC1(C)OC(=O)[C@H]2C[C@@H](O)[C@H](Br)C[C@H]21` (racemic), the IC50 was 166 µg/mL (≈ 632 µM) in the test on Fusarium culmorum (setting [1]); 170 µg/mL (≈ 648 µM) in the test with Fusarium oxysporum (setting [2]); 212 µg/mL (≈ 806 µM) in the test with Penicillium citrinum; 220 µg/mL (≈ 838 µM) with Aspergillus ochraceus; 162 µg/mL (≈ 617 µM) with Fusarium tricinctum.

Take `O=C1OC[C@H]2C[C@@H](Br)[C@H](Br)C[C@@H]12` (racemic): the IC50 in the test on Fusarium culmorum (setting [1]) amounted to 81.5 µg/mL (≈ 274 µM); in the test with Fusarium oxysporum (setting [2]) it was 30.1 µg/mL (≈ 101 µM); in the test on Penicillium citrinum it was 306 µg/mL (≈ 1030 µM); with Aspergillus ochraceus, 219 µg/mL (≈ 735 µM); in the test on Fusarium tricinctum, 110 µg/mL (≈ 371 µM).

For the compound `O=C1OC(=O)C2CCCCC12` (racemic), the IC50 in the test with Fusarium culmorum (setting [1]) is 292 µg/mL (≈ 1890 µM); in the test with Fusarium oxysporum (setting [2]) it was 240 µg/mL (≈ 1560 µM); in the test with Penicillium citrinum, greater than 350 µg/mL; in the test with Aspergillus ochraceus, 342 µg/mL (≈ 2220 µM); in the test with Fusarium tricinctum it was 303 µg/mL (≈ 1960 µM).

On to `O=C1OC[C@@H]2C[C@@H](Br)[C@H](Br)C[C@H]12`, for which the figures for the IC50 with Fusarium culmorum (setting [1]) and in the test on Fusarium oxysporum (setting [2]) were 90.5 µg/mL (≈ 304 µM) and 47.5 µg/mL (≈ 159 µM), respectively.

`O=C1OC(=O)[C@@H]2CC=CC[C@H]12`: the IC50 in the test on Fusarium culmorum (setting [1]) is 310 µg/mL (≈ 2040 µM); with Fusarium oxysporum (setting [2]), 220 µg/mL (≈ 1450 µM); in the test on Penicillium citrinum it was greater than 350 µg/mL; in the test on Aspergillus ochraceus it was 287 µg/mL (≈ 1880 µM); in the test on Fusarium tricinctum, 289 µg/mL (≈ 1900 µM).

On to `O=C1OC[C@H]2CCCC[C@@H]12` (racemic), for which the IC50 is 147 µg/mL (≈ 1050 µM) in the test with Fusarium culmorum (setting [1]); 314 µg/mL (≈ 2240 µM) in the test with Fusarium oxysporum (setting [2]); greater than 350 µg/mL in the test on Penicillium citrinum; 187 µg/mL (≈ 1330 µM) in the test on Aspergillus ochraceus; 222 µg/mL (≈ 1580 µM) in the test on Fusarium tricinctum.

With `O=C1OC[C@@H]2CC=CC[C@H]12`, the IC50 stood at 171 µg/mL (≈ 1240 µM) in the test on Fusarium culmorum (setting [1]) and 222 µg/mL (≈ 1610 µM) in the test on Fusarium oxysporum (setting [2]).

As to `O=C1OC[C@@H]2C[C@@H](Br)[C@H](O)C[C@H]12` (racemic), the IC50 came out at 172 µg/mL (≈ 733 µM) in the test on Fusarium culmorum (setting [1]); 141 µg/mL (≈ 600 µM) in the test with Fusarium oxysporum (setting [2]); 292 µg/mL (≈ 1240 µM) in the test with Penicillium citrinum; 141 µg/mL (≈ 599 µM) in the test on Aspergillus ochraceus; 211 µg/mL (≈ 898 µM) in the test with Fusarium tricinctum.

As to `O=C1OC[C@@H]2C[C@@H]3O[C@@H]3C[C@H]12`, the IC50 in the test on Fusarium culmorum (setting [1]) stood at 59.7 µg/mL (≈ 387 µM); in the test with Fusarium oxysporum (setting [2]), 51.9 µg/mL (≈ 337 µM).

As to `O=C1OC[C@H]2CCC[C@H](Br)[C@@H]12` (racemic), the IC50 was found to be 133 µg/mL (≈ 608 µM) in the test on Fusarium culmorum (setting [1]); 184 µg/mL (≈ 840 µM) in the test on Fusarium oxysporum (setting [2]); 282 µg/mL (≈ 1290 µM) with Penicillium citrinum; 244 µg/mL (≈ 1120 µM) in the test on Aspergillus ochraceus; 173 µg/mL (≈ 791 µM) in the test on Fusarium tricinctum.

Consider `CC1(C)OC(=O)[C@@H]2CCCC[C@@H]21`, for which the 50% inhibitory concentration (IC50) in the test with Fusarium culmorum (setting [1]) came out at 121 µg/mL (≈ 717 µM); in the test on Fusarium oxysporum (setting [2]), 162 µg/mL (≈ 965 µM).

As usually defined, the IC50 is the concentration that inhibits the measured activity by half.
